Measured values: ChEMBL document CHEMBL1135530, “Selective alpha4beta7 integrin antagonists and their potential as antiinflammatory agents” (J Med Chem, 2002)
Peptide text beside a SMILES is read from it.

Key:
[1] = molecular target: T1, Integrin alpha-4/beta-7 (Homo sapiens, UniProt P13612+P26010); assay: Ability to block the alpha4-beta7 integrin-MAdCAM-1 binding interaction using a protein ELISA format; format: protein-complex assay
T1 sequence (P13612 whole entry): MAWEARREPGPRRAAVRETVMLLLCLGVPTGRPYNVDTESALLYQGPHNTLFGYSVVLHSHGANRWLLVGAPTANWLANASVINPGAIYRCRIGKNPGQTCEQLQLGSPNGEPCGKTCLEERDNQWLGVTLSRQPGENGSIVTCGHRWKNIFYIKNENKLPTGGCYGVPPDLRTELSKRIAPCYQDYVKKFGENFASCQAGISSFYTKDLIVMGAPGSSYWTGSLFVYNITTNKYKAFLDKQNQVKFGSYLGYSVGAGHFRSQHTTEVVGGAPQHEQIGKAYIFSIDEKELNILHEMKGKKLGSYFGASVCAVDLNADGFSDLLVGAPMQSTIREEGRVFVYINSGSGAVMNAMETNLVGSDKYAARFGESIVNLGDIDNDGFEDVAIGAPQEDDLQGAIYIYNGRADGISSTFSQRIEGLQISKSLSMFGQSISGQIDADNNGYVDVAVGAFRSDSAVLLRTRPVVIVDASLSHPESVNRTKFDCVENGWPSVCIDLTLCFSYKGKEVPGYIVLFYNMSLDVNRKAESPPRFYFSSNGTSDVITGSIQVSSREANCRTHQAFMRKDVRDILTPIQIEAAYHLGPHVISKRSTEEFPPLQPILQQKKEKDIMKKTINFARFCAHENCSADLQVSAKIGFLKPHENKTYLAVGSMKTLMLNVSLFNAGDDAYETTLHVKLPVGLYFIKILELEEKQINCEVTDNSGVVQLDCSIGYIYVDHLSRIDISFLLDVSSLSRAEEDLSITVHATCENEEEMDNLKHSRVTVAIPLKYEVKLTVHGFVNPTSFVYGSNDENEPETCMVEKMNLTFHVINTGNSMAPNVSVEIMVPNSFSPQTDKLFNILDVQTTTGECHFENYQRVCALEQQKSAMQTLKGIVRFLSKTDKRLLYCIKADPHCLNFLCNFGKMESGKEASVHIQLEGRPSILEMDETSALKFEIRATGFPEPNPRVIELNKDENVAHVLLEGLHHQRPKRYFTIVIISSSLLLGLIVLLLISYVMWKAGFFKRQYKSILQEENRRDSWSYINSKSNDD
T1 sequence (P26010 whole entry): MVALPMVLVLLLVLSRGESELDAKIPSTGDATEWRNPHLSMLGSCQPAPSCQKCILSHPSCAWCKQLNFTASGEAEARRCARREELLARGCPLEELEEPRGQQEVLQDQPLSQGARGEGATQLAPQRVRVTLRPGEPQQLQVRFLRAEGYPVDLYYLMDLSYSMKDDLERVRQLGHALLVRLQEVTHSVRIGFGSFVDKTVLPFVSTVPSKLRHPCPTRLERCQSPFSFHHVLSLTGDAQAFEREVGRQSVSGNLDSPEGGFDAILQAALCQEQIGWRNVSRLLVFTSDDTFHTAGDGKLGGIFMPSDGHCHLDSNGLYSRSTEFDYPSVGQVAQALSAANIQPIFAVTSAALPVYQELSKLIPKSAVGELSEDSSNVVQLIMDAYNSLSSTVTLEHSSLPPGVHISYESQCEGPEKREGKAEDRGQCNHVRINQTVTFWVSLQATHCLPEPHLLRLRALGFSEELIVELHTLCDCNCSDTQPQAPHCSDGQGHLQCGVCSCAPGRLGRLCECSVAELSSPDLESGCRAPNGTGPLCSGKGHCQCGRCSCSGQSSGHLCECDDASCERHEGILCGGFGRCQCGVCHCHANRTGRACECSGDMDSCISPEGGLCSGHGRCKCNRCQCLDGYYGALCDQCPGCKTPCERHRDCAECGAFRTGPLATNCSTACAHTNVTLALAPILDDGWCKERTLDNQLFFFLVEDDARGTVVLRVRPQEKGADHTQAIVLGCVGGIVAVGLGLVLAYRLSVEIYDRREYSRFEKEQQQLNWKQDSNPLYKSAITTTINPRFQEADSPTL
Method in brief: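 Plates coated overnight at 4 °C with anti-human α4 antibody 9F10 (2 µg/mL), blocked in Tris pH 7.5 buffer with 1 mM MnCl2, Tween-20 and 0.5% BSA, then loaded with α4β7 purified from transfected JY cells (2 µg/mL). Compounds (1 nM–200 µM final, triplicate) plus MAdCAM-1-Ig-HRP (1 µg/mL), 2 h room temperature. TMB read at 450 nm; IC50 at half-maximal absorbance.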

[2] = molecular target: Integrin alpha-4/beta-1 (Homo sapiens, UniProt P05556+P13612); assay: Inhibitory concentration affording 50% inhibition of alpha4-beta1 integrin binding to VCAM-1, using ELISA assay.; format: protein-complex assay
Chain of Integrin alpha-4/beta-1 (P05556 whole entry, one chain of several, the tested form may be a part): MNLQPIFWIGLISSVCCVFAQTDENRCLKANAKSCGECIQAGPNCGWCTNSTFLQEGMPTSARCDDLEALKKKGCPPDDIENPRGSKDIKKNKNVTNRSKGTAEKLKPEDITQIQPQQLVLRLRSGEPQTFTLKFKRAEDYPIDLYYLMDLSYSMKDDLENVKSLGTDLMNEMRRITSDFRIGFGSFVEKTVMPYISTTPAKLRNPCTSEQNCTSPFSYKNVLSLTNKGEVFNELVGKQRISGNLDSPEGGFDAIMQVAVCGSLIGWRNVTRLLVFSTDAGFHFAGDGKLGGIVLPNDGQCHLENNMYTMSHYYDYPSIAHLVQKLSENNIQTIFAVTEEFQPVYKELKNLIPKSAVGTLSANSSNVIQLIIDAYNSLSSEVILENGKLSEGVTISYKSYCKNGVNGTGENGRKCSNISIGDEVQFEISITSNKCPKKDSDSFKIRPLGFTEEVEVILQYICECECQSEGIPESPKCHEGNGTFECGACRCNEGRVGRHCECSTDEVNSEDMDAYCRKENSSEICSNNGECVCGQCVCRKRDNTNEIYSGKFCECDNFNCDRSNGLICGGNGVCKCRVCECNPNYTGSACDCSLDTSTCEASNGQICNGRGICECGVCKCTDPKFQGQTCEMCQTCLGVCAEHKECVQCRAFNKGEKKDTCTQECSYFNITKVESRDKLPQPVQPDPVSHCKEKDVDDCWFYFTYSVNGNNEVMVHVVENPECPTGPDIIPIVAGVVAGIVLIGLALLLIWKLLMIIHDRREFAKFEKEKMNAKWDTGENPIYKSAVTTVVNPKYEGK
Method in brief: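 α4β1 extracted from Ramos cell membranes (lectin chromatography, gel filtration in 1% octylglucoside), with 1 mM MnCl2 throughout. Wells coated with 4 µg/mL recombinant soluble human VCAM-1 (5 N-terminal Ig domains, from CHO cells) and blocked with 1% BSA. Inhibitor and receptor 2 h at 37 °C in Tris pH 7.4. Bound receptor detected with anti-β1 mAb 2D4.6, then HRP anti-mouse and TMB at 450 nm. IC50 at half-maximal absorbance.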

| IC50 [1] | IC50 [2] | SMILES |
| --- | --- | --- |
| 0.64 µM | 11.8 µM | CSCC[C@H](N)C(=O)N[C@@H](CC(=O)O)C(=O)N[C@H]1CSSC[C@@H](C(N)=O)NC(=O)[C@H](CC(C)C)NC(=O)[C@H]([C@@H](C)O)NC(=O)[C@H](CC(=O)O)NC(=O)[C@H](CO)NC(=O)[C@H](CCCN=C(N)N)NC1=O (HELM PEPTIDE1{M.D.C.R.S.D.T.L.C.[am]}$PEPTIDE1,PEPTIDE1,3:R3-9:R3$$$V2.0) |
| 2.2 µM | 3.6 µM | CC(C)C[C@@H]1NC(=O)[C@H]([C@@H](C)O)NC(=O)[C@H](CC(=O)O)NC(=O)[C@H](C)NC(=O)[C@H](CCCNC(=N)N)NC(=O)[C@@H](N)CSSC[C@@H](C(N)=O)NC1=O (HELM PEPTIDE1{C.R.A.D.T.L.C.[am]}$PEPTIDE1,PEPTIDE1,1:R3-7:R3$$$V2.0) |
| 1.8 µM | 25 µM | CC[C@H](C)[C@@H]1NC(=O)[C@H]([C@@H](C)O)NC(=O)[C@H](CC(=O)O)NC(=O)[C@H](CO)NC(=O)[C@H](CCCNC(=N)N)NC(=O)[C@@H](N)CSSC[C@@H](C(N)=O)NC1=O |
| 0.13 µM | 0.4 µM | CC(C)C[C@@H]1NC(=O)[C@H]([C@@H](C)O)NC(=O)[C@H](CC(=O)O)NC(=O)[C@H](CO)NC(=O)[C@H](CCCNC(=N)N)NC(=O)[C@@H](N)CSSC[C@@H](C(=O)O)NC1=O |
| 0.26 µM | 8.3 µM | CC(C)C[C@@H]1NC(=O)[C@H]([C@@H](C)O)NC(=O)[C@H](CC(=O)O)NC(=O)[C@H](CO)NC(=O)[C@H](CCCN=C(N)N)NC(=O)[C@@H](NC(=O)[C@@H](N)CC(=O)O)CSSC[C@@H](C(=O)NCC(=O)N[C@@H](CCC(=O)O)C(N)=O)NC1=O (HELM PEPTIDE1{D.C.R.S.D.T.L.C.G.E.[am]}$PEPTIDE1,PEPTIDE1,2:R3-8:R3$$$V2.0) |
| 10 µM | 60 µM | CC(C)C[C@@H]1NC(=O)[C@H](C)NC(=O)[C@H](CC(=O)O)NC(=O)[C@H](CO)NC(=O)[C@H](CCCN=C(N)N)NC(=O)[C@@H](N)CSSC[C@@H](C(N)=O)NC1=O (HELM PEPTIDE1{C.R.S.D.A.L.C.[am]}$PEPTIDE1,PEPTIDE1,1:R3-7:R3$$$V2.0) |
| 4.5 µM | 59 µM | CC(C)[C@@H]1NC(=O)[C@H]([C@@H](C)O)NC(=O)[C@H](CC(=O)O)NC(=O)[C@H](CO)NC(=O)[C@H](CCCNC(=N)N)NC(=O)[C@@H](N)CSSC[C@@H](C(N)=O)NC1=O |
| 11 µM | > 100 µM | C[C@@H](O)[C@@H]1NC(=O)[C@H](CC(=O)O)NC(=O)[C@H](CO)NC(=O)[C@H](CCCN=C(N)N)NC(=O)[C@@H](N)CSSC[C@@H](C(N)=O)NC(=O)CNC1=O |
| 1.9 µM | 0.8 µM | CC(C)C[C@@H]1NC(=O)[C@H](CCCN=C(N)N)NC(=O)[C@@H](N)CSSC[C@@H](C(N)=O)NC(=O)[C@H](CC(C)C)NC(=O)[C@H]([C@@H](C)O)NC(=O)[C@H](CC(=O)O)NC1=O |
| > 100 µM | > 100 µM | CC(C)C[C@H]1NC(=O)[C@H]([C@H](C)O)NC(=O)[C@H](CC(=O)O)NC(=O)[C@H](CO)NC(=O)[C@@H](CCCN=C(N)N)NC(=O)[C@H](N)CSSC[C@H](C(N)=O)NC1=O |
| > 100 µM | > 100 µM | CC(C)C[C@@H]1NC(=O)[C@H]([C@@H](C)O)NC(=O)[C@H](C)NC(=O)[C@H](CO)NC(=O)[C@H](CCCN=C(N)N)NC(=O)[C@@H](N)CSSC[C@@H](C(N)=O)NC1=O (HELM PEPTIDE1{C.R.S.A.T.L.C.[am]}$PEPTIDE1,PEPTIDE1,1:R3-7:R3$$$V2.0) |
| 20 µM | 1.2 µM | CC[C@H](C)[C@@H]1NC(=O)[C@H](CCCN=C(N)N)NC(=O)[C@@H](N)CSSC[C@@H](C(N)=O)NC(=O)[C@H](CC(C)C)NC(=O)[C@H]([C@@H](C)O)NC(=O)[C@H](CC(=O)O)NC1=O |
| 0.43 µM | 0.16 µM | CC(C)C[C@@H]1NC(=O)[C@H]([C@@H](C)O)NC(=O)[C@H](CC(=O)O)NC(=O)[C@H](CO)NC(=O)[C@H](Cc2c[nH]c3ccccc23)NC(=O)[C@@H](N)CSSC[C@@H](C(N)=O)NC1=O |
| 40 µM | 37 µM | C[C@@H](O)[C@@H]1NC(=O)[C@H](CC(=O)O)NC(=O)[C@H](CO)NC(=O)[C@H](CCCNC(=N)N)NC(=O)[C@@H](N)CSSC[C@@H](C(N)=O)NC(=O)[C@@H]2CCCN2C1=O |
| 175 µM | 88 µM | CC(C)C[C@@H]1NC(=O)[C@H]([C@@H](C)O)NC(=O)[C@H](CC(N)=O)NC(=O)[C@H](CO)NC(=O)[C@H](CCCNC(=N)N)NC(=O)[C@@H](N)CSSC[C@@H](C(N)=O)NC1=O |
| 0.13 µM | 0.009 µM | CC(C)C[C@@H]1NC(=O)[C@H]([C@@H](C)O)NC(=O)[C@H](CC(=O)O)NC(=O)[C@H](CO)NC(=O)[C@H](Cc2ccc(O)cc2)NC(=O)[C@@H](N)CSSC[C@@H](C(N)=O)NC1=O |
| 0.25 µM | 1.5 µM | CC(C)C[C@@H]1NC(=O)[C@H]([C@@H](C)O)NC(=O)[C@H](CC(=O)O)NC(=O)[C@H](CO)NC(=O)[C@H](CCCCN)NC(=O)[C@@H](N)CSSC[C@@H](C(N)=O)NC1=O |
| 0.84 µM | 13 µM | CC(C)C[C@@H]1NC(=O)[C@H](C(C)C)NC(=O)[C@H](CC(=O)O)NC(=O)[C@H](CO)NC(=O)[C@H](CCCN=C(N)N)NC(=O)[C@@H](N)CSSC[C@@H](C(N)=O)NC1=O |
| 0.52 µM | 8.6 µM | CC(C)C[C@@H]1NC(=O)[C@H]([C@@H](C)O)NC(=O)[C@H](CC(=O)O)NC(=O)[C@H](CO)NC(=O)[C@H](CCCNC(=N)N)NC(=O)[C@@H](NC(=O)[C@@H](N)CC(=O)O)CSSC[C@@H](C(N)=O)NC1=O (HELM PEPTIDE1{D.C.R.S.D.T.L.C.[am]}$PEPTIDE1,PEPTIDE1,2:R3-8:R3$$$V2.0) |
| 40 µM | 2.2 µM | CC(C)C[C@@H]1NC(=O)[C@H]([C@@H](C)O)NC(=O)[C@H](CC(N)=O)NC(=O)[C@H](CO)NC(=O)[C@H](CCCNC(=N)N)NC(=O)[C@@H](N)CSSC[C@@H](C(=O)O)NC1=O |
| 30 µM | 3 µM | CC(C)C[C@@H]1NC(=O)[C@H]([C@@H](C)O)NC(=O)[C@H](CCC(=O)O)NC(=O)[C@H](CO)NC(=O)[C@H](CCCN=C(N)N)NC(=O)[C@@H](N)CSSC[C@@H](C(N)=O)NC1=O |
| 0.39 µM | 1.1 µM | CC(C)C[C@@H]1NC(=O)[C@H]([C@@H](C)O)NC(=O)[C@H](CC(=O)O)NC(=O)[C@H](CO)NC(=O)[C@H](Cc2cnc[nH]2)NC(=O)[C@@H](N)CSSC[C@@H](C(N)=O)NC1=O |
